The source of these data is ChEMBL document CHEMBL1154735, “A strategy to minimize reactive metabolite formation: discovery of (S)-4-(1-cyclopropyl-2-methoxyethyl)-6-[6-(difluoromethoxy)-2,5-dimethylpyridin-3-ylamino]-5-oxo-4,5-dihydropyrazine-2-carbonitrile as a potent, orally bioavailable corticotropin-releasing factor-1 receptor antagonist” (J Med Chem, 2009).

pIC50: −log10 of the molar value. Converted amounts (≈) assume the structure as drawn.

Data set [1] addresses T1, Corticotropin-releasing factor receptor 1 (Homo sapiens) (UniProt P34998).
T1 sequence (whole entry): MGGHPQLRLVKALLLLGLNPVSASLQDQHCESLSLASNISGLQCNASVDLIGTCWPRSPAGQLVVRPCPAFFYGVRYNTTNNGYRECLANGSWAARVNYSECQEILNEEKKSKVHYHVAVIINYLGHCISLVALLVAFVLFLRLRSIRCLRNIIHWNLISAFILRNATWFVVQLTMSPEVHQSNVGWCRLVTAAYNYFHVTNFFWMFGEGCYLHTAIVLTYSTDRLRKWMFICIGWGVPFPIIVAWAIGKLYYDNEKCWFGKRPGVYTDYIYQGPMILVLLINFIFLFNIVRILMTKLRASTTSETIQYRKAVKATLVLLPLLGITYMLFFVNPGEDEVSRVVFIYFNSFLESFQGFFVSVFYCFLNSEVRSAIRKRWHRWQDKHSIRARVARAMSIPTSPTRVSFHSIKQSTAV
The experiment in a line: (§1) Antagonist activity at CRF1 receptor in human Y79 cells assessed as inhibition of CRF-stimulated cAMP production after 30 mins by HTRF analysis. The data set is classed as functional, cell-based. In general terms: Cyclic AMP is a second messenger, typically raised through Gs and lowered through Gi signalling.

The target of data set [2] is T2, Corticotropin-releasing factor receptor 1 (Homo sapiens, UniProt P34998).
T2 sequence (P34998 whole entry): T1 sequence (whole entry)
The description is as §1. It counts as functional, cell-based.

Data set [3] deals with Rattus norvegicus. Nature of the data set: Anxiolytic activity in Sprague-Dawley rat assessed as decrease in exit latency at 0.56 mg/kg, po after 60 mins by defensive withdrawal test relative to control. It counts as functional. Details: scale not given: the % may be the effect or the level left. A digest of the protocol:
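Rats placed in a darkened chamber within an open illuminated field; time to emerge measured 60 min after oral dosing (0.56–3 mg/kg), n = 8; percent decrease in exit latency versus vehicle-treated animals, p < 0.05 significance.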

Data set [4] is described as follows: Clearance in Sprague-Dawley rat at 2 mg/kg, iv after 0.17 to 24 hrs by LC/MS/MS analysis. The data set is classed as ADME, organism-based. Details: dose 2 mg/kg, route intravenous. The following applies: in vivo.
The subject of data set [5] is Rattus norvegicus. The experiment in a line: Plasma free concentration in Sprague-Dawley rat at 1.8 mg/kg, po after 1 to 3 hrs by LC/MS/MS analysis. The data set is classed as ADME, organism-based. Details: dose 1.8 mg/kg, route oral. The following applies: in vivo.
Data set [6] has as its system Rattus norvegicus. The experiment in a line: Total plasma concentration in Sprague-Dawley rat at 0.56 mg/kg, po after 1 to 3 hrs by LC/MS/MS analysis. The data set is classed as ADME, organism-based. The arrangement: dose 0.56 mg/kg, route oral. Particulars: in vivo.
In data set [7] the target is T3, Corticotropin-releasing factor receptor 1 (Rattus norvegicus, UniProt P35353).
T3 sequence (P35353 whole entry): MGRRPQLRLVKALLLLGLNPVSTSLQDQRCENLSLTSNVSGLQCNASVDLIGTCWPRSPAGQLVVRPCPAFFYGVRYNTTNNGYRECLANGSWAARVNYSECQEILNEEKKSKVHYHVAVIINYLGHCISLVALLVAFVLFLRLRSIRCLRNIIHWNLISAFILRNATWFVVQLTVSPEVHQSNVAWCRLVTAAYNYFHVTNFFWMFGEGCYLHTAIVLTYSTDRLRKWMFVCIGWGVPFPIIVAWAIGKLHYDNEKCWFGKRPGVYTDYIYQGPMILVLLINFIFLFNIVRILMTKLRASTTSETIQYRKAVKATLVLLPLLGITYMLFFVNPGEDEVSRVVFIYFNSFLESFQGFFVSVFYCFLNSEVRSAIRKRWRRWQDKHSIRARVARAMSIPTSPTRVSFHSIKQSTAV
The experiment in a line: Displacement of [125I]Tyr-o-CRF from CRF1 receptor in rat frontal cortex homogenate by binding titration assay. It counts as tissue-based. For orientation: Displacement assays read how much labelled ligand stays bound in the presence of the test substance.

Data set [8] concerns Rattus norvegicus. Nature of the data set: Plasma free concentration in Sprague-Dawley rat at 3 mg/kg, po after 1 to 3 hrs by LC/MS/MS analysis. It counts as ADME, organism-based. Details: dose 3 mg/kg, route oral. Particulars: in vivo.
For data set [9], the system named is Rattus norvegicus. The experiment in a line: Ex vivo receptor occupancy of CRF1 receptor in Sprague-Dawley rat brain parietal assessed as inhibition of [125I]sauvagine binding at 3 mg/kg, po after 90 mins by autoradiography. It counts as functional. Particulars: 1.5 h.
A short description of data set [10]: Metabolic stability in NADPH-fortified rat liver microsomes assessed as parent compound remaining at 10 uM after 30 mins by HPLC/UV/MS analysis. The data set is classed as ADME, Microsome. Particulars: read-out: Stability. In a few lines: (§2)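 Pooled rat or human liver microsomes 1 mg/mL, 10 μM substrate, 100 mM potassium phosphate pH 7.4, 37 °C, started with NADPH-regenerating system (1.3 mM NADP+, 3.3 mM glucose-6-phosphate, 3.3 mM MgCl2, 0.5 U/mL G6PDH); GSH 5 mM in trapping runs. Sampled 0 and 30 min, acetonitrile quench; abundance as UV peak area (330–340 nm) fraction of all drug-related components by HPLC/UV/MS.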
In general terms: Liver microsomes are a subcellular fraction often used to study metabolism.

Data set [11] is described as follows: Octanol-water partition coefficient, log D at pH 7.4. The data set is classed as physicochemical. In a few lines:
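Partitioning between octanol and water at pH 7.4.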

Data set [12] is described as follows: Cmax in Sprague-Dawley rat at 10 mg/kg, po dosed as aqueous suspension of 1% polysorbate 80 in 0.5% methylcellulose after 2 to 4 hrs by LC/MS/MS analysis. It counts as ADME, organism-based. The arrangement: dose 10 mg/kg, route oral. Particulars: in vivo.
Data set [13] can be described thus: AUC in Beagle dog at 3 mg/kg, po dosed as aqueous suspension of Labrafil M 1944CS/DMAC/polysorbate 80, 85:10:5 (v/v) after 0.25 to 24 hrs by LC/MS/MS analysis. The data set is classed as ADME, organism-based, Canis lupus familiaris. The arrangement: time upper 24 hr, time lower 0.25 hr, dose 3 mg/kg, route oral. Particulars: plasma. In a few lines:
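Oral solution dosing at 3 mg/kg in Labrafil M 1944CS/DMAC/polysorbate 80, 85:10:5 (v/v), at 1 mL/kg, in fasted male beagle dogs (n = 2). Samples were acetonitrile-precipitated with internal standard and measured by LC/MS/MS using selected reaction monitoring in positive ion mode.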

Data set [14] in a line: Fraction unbound in human serum after 3 to 7 hrs by equilibrium dialysis. It counts as ADME, cell-free. A digest of the protocol: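 Human serum spiked with compound, equilibrium-dialysed against isotonic phosphate buffer for 3 or 7 h (depending on system) at 37 °C; both sides measured by LC/MS/MS, unbound fraction as buffer/serum concentration ratio.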
A short description of data set [15]: AUC in Sprague-Dawley rat at 10 mg/kg, po dosed as aqueous suspension of Labrafil M 1944CS/DMAC/polysorbate 80, 85:10:5 (v/v) after 0.25 to 24 hrs by LC/MS/MS analysis. Details: time 0.25-24 hr, dose 10 mg/kg, route oral. Particulars: plasma. It counts as ADME, organism-based.
The next data set concerns Liver microsomes. The experiment in a line: Metabolic stability in NADPH-fortified human liver microsomes assessed as GSH adduct formation at 10 uM after 30 mins by HPLC/UV/MS analysis. It counts as ADME, Microsome. The following applies: 0.5 h. A digest of the protocol: as §2
For data set [16], the system named is Rattus norvegicus. The experiment in a line: Ex vivo receptor occupancy of CRF1 receptor in Sprague-Dawley rat brain parietal assessed as inhibition of [125I]sauvagine binding at 0.56 mg/kg, po after 90 mins by autoradiography. Particulars: 1.5 h. The data set is classed as functional.
Data set [17] can be described thus: Half life in Beagle dog at 2 mg/kg, iv by LC/MS/MS analysis. It counts as ADME, organism-based, Canis lupus familiaris. Details: dose 2 mg/kg, route intravenous. The following applies: in vivo. A digest of the protocol:
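Male beagle dogs (n = 4), 2 mg/kg iv in propylene glycol:ethanol 90:10 (v/v), 1 mL/kg infused over 5 min at 0.2 mL/kg/min; femoral vein blood at 0.17–24 h; plasma frozen at –20 °C, analysed by LC/MS/MS.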

The nature of data set [18]: Solubility in simulated gastric fluid. The data set is classed as physicochemical. A digest of the protocol:
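Solubility measured in simulated gastric fluid and in simulated intestinal fluid (fed state).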

The nature of data set [19]: Drug metabolism in bile duct cannulated Sprague-Dawley rat assessed as GSH adduct formation in bile at 20 mg/kg, po after 24 hrs by HPLC/UV/MS analysis. The data set is classed as ADME, organism-based. Details: dose 20 mg/kg, route oral. Particulars: in vivo. A digest of the protocol: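 Male Sprague–Dawley bile duct cannulated rats (n = 3) dosed orally at 20 mg/kg in PEG/ethanol 90:10; vehicle-dosed controls (n = 3). Bile and urine pooled over 0–24 h, acetonitrile-precipitated and profiled by HPLC/UV/MS (Hydro-RP column, PDA 200–550 nm, positive-ion full and data-dependent scans).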

The pIC50 is the IC50 on a negative log10 scale, so that one unit is a factor of ten. For orientation: clearance means a measure of how efficiently the substance is removed, as volume per time. As usually defined, the inhibition in vivo is how much of the control response was suppressed. The logD is the decadic logarithm of the distribution of all forms, ionised or not, between an organic phase and buffer at a given pH. A word on the Cmax: it is the peak of the concentration-time curve. By AUC is commonly meant the area under the concentration-time curve, a measure of exposure. For orientation: fraction unbound means the share of the substance not bound to proteins or other matrix. In general, half-life refers to the time needed for the level to fall by half in the phase considered. What is called solubility is the concentration that dissolves in the medium under given conditions. Turning to `COC[C@H](C1CC1)n1cc(C#N)nc(Nc2cc(C)c(OC(F)F)nc2C)c1=O`, in data set [1], the inhibition result is “Dose-dependent effect”. Further, the pIC50 in [2] is 8.72; in [7], 9.07. Also, the Activity amounted to 7% in the data set with Rattus norvegicus [3], 1% in the data set on Liver microsomes and 0.1% in data set [19]. The molecule also yielded a clearance in [4] of 29 mL/min/kg. Further, the “Cp(f)” value in the data set with Rattus norvegicus [5] turned out to be 2.9 nM; with Rattus norvegicus [8], 5 nM. This molecule also yielded a concentration with Rattus norvegicus [6] of 24 nM. For the same molecule, in the data set on Rattus norvegicus [9], the inhibition in vivo at 3 mg/kg was 80%. Moreover, the remaining at 0.5 h, 10 µM in data set [10] was 82%. This molecule had a logD in data set [11] of 3.9. For the same molecule, the concentration in data set [12] peaked (Cmax) at 860 nM. Also, the values for the AUC in [13] and in data set [15] were 17 µM·h and 8.8 µM·h, respectively. For the same molecule, in data set [14], the fraction unbound came out at 0.035. Moreover, in the data set with Rattus norvegicus [16], the inhibition in vivo at 0.56 mg/kg was 39%. In addition, the half-life in data set [17] is 30 h. This molecule came in with a solubility in [18] of 15 µg/mL (≈ 37 µM).
